Assay results as given in ChEMBL document CHEMBL2057153, “Bisdionin C-a rationally designed, submicromolar inhibitor of family 18 chitinases” (ACS Med Chem Lett, 2011).

Tests used:
[1] = molecular target: Endochitinase B1 (Aspergillus fumigatus, UniProt Q873X9); experiment: Inhibition of Aspergillus fumigatus ChitinaseB1 expressed in Escherichia coli using 4-methyumbelliferyl-beta-B-N,N'-diacetylchitobiose after 10 mins
In short: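 Recombinant AfChiB1, expressed and purified as reported earlier, assayed with fluorogenic 4MU-GlcNAc2 substrate. IC50 obtained from triplicate measurements at each inhibitor concentration.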

[2] = Inhibition of human chitotriosidase using 4-methyumbelliferyl-beta-B-N,N'-triacetylchitotriose as substrate after 10 mins
In short: (§1)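 Enzymes (AfChiA1; human chitotriosidase) expressed and purified as reported earlier, assayed with fluorogenic 4MU-GlcNAc3 substrate. IC50 from triplicate measurements at each inhibitor concentration.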

[3] = molecular target: T1, Endochitinase A1 (Aspergillus fumigatus, UniProt Q873Y0); experiment: Inhibition of Aspergillus fumigatus chitinaseA1 using 4-methyumbelliferyl-beta-B-N,N'-triacetylchitotriose as substrate after 10 mins; in short: as §1
T1 sequence (Q873Y0 whole entry): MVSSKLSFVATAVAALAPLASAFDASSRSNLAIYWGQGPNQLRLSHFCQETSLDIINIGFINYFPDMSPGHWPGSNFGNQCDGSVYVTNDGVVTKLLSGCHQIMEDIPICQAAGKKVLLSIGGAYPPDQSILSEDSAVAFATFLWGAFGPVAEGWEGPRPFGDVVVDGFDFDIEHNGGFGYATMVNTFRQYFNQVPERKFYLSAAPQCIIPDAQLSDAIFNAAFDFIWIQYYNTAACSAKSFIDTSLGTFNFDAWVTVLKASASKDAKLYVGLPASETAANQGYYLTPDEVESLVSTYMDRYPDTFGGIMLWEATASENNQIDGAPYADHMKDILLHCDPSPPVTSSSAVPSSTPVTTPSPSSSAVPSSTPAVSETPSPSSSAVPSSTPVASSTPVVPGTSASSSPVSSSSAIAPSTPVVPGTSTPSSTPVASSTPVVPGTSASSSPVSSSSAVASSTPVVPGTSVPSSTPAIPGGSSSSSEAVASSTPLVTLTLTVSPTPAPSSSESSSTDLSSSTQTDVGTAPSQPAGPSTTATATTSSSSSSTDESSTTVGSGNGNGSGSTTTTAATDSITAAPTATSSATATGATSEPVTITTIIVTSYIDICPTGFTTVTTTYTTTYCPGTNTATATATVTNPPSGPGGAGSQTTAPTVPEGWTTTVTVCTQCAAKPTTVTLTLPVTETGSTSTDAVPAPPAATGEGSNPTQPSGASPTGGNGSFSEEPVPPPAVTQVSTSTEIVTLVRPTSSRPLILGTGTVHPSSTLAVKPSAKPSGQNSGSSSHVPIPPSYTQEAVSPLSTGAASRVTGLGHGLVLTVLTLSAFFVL

[4] = molecular target: Acidic mammalian chitinase (Mus musculus, UniProt Q91XA9); experiment: Inhibition of AMCase in BALB/c mouse lung homogenate using 4-methyumbelliferyl-beta-B-N,N'-diacetylchitobiose after 10 mins
In short: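 AMCase activity taken from lung homogenate of female BALB/C mice; 100 mg lung lobe tissue homogenized in HBSS. Substrate 4MU-GlcNAc2, fluorogenic 4-methylumbelliferone release. IC50 from triplicate measurements at each inhibitor concentration.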

Sequence of Acidic mammalian chitinase (Q91XA9 whole entry): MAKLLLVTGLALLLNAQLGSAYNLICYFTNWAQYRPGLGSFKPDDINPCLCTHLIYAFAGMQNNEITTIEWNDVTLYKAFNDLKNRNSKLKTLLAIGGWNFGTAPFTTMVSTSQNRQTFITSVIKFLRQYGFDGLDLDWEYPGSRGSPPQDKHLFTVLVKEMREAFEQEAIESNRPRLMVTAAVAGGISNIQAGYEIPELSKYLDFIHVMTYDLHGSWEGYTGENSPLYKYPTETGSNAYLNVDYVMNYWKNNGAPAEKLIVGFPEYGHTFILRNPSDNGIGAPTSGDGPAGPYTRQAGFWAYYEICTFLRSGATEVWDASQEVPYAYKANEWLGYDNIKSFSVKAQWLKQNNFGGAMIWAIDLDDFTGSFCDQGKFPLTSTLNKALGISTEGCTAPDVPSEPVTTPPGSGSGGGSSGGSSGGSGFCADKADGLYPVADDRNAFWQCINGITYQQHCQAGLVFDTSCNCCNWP

IC50 [1] [µM] | IC50 [2] [µM] | IC50 [3] [µM] | IC50 [4] [µM] | Structure (SMILES)
5.7 | 260 | 820 |  | Cn1cnc2c1c(=O)n(CCCCCn1c(=O)c3c(ncn3C)n(C)c1=O)c(=O)n2C [BISDIONIN E]
4.8 | 110 | > 1000 | 90 | Cn1cnc2c1c(=O)n(CCn1c(=O)c3c(ncn3C)n(C)c1=O)c(=O)n2C [BISDIONIN B]
0.2 | 8.3 | > 1000 | 3.4 | Cn1cnc2c1c(=O)n(CCCn1c(=O)c3c(ncn3C)n(C)c1=O)c(=O)n2C [BISDIONIN C]
9 | 91 | > 1000 |  | Cn1cnc2c1c(=O)n(CCCCn1c(=O)c3c(ncn3C)n(C)c1=O)c(=O)n2C [BISDIONIN D]
